Measurements: ChEMBL document CHEMBL1136830, “Design and synthesis of dimeric HIV-1 integrase inhibitory peptides” (Bioorg Med Chem Lett, 2003)
Starred links: 1 amine or outer side, 2 acyl side, 3 side chain; linkers in the order of their positions; H or OH if unused. Positions of bridges follow the written chain, without caps; N, C: chain ends. Non-standard residues stand in square brackets, D forms with d. Residues, ends and D or L forms follow the SMILES beside them. Chains are numbered I, II in the order given. X1 = O=C([C@@H](CC[*:3])N[*:1])[*:2]; CH2 = C([*:1])[*:2]

Key:
[1] = target: T1, Human immunodeficiency virus type 1 integrase (Human immunodeficiency virus 1, UniProt Q7ZJM1); experiment: In vitro inhibitory activity against HIV-1 integrase enzyme strand transfer process
Method in brief: (§1)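 HIV-1 integrase (500 nM) pre-incubated with peptides for 20 min at room temperature in 50 mM MOPS pH 7.2, 7.5 mM NaCl, 7.5 mM MnCl2, 5% glycerol. The 3'-processing and strand-transfer reactions were then run by an earlier published method with these changes. IC50 values were reported for each step.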

[2] = target: T1, Human immunodeficiency virus type 1 integrase; experiment: In vitro inhibitory activity against HIV-1 integrase enzyme 3'-end processing; method in brief: as §1

T1 sequence (Q7ZJM1 whole entry): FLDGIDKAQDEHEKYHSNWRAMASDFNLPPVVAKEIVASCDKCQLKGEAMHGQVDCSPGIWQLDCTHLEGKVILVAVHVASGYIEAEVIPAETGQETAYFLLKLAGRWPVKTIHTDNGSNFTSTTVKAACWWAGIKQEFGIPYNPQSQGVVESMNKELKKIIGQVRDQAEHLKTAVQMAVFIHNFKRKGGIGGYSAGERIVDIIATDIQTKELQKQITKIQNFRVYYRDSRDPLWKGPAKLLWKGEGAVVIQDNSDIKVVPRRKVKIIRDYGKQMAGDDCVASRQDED

IC50 [1]	IC50 [2]	Compound
63 µM	59 µM	NCCCC[C@H](NC(=O)[C@@H](CCSCC[C@@H](NC(=O)[C@@H](N)Cc1c[nH]cn1)C(=O)N[C@@H](CCCCN)C(=O)N[C@@H](Cc1ccccc1)C(=O)N[C@@H](Cc1c[nH]c2ccccc12)C(=O)N[C@@H](Cc1c[nH]c2ccccc12)C(N)=O)NC(=O)[C@@H](N)Cc1c[nH]cn1)C(=O)N[C@@H](Cc1ccccc1)C(=O)N[C@@H](Cc1c[nH]c2ccccc12)C(=O)N[C@@H](Cc1c[nH]c2ccccc12)C(N)=O
6.5 µM	5.3 µM	NCCCC[C@H](NC(=O)[C@H](CSCSC[C@H](NC(=O)[C@@H](N)Cc1c[nH]cn1)C(=O)N[C@@H](CCCCN)C(=O)N[C@@H](Cc1ccccc1)C(=O)N[C@@H](Cc1c[nH]c2ccccc12)C(=O)N[C@@H](Cc1c[nH]c2ccccc12)C(N)=O)NC(=O)[C@@H](N)Cc1c[nH]cn1)C(=O)N[C@@H](Cc1ccccc1)C(=O)N[C@@H](Cc1c[nH]c2ccccc12)C(=O)N[C@@H](Cc1c[nH]c2ccccc12)C(N)=O (I: H-HCKFWW-NH2 / II: H-HCKFWW-NH2; linker I:2-II:2 via CH2)
90 µM	102 µM	H-HCKFWW-NH2

The next lines start with the compound.

Compound	IC50 [1]	IC50 [2]
NCCCC[C@H](NC(=O)[C@H](CSC[C@H](NC(=O)[C@@H](N)Cc1c[nH]cn1)C(=O)N[C@@H](CCCCN)C(=O)N[C@@H](Cc1ccccc1)C(=O)N[C@@H](Cc1c[nH]c2ccccc12)C(=O)N[C@@H](Cc1c[nH]c2ccccc12)C(N)=O)NC(=O)[C@@H](N)Cc1c[nH]cn1)C(=O)N[C@@H](Cc1ccccc1)C(=O)N[C@@H](Cc1c[nH]c2ccccc12)C(=O)N[C@@H](Cc1c[nH]c2ccccc12)C(N)=O	19 µM	67 µM
NCCCC[C@H](NC(=O)[C@H](CSSC[C@H](NC(=O)[C@@H](N)Cc1c[nH]cn1)C(=O)N[C@@H](CCCCN)C(=O)N[C@@H](Cc1ccccc1)C(=O)N[C@@H](Cc1c[nH]c2ccccc12)C(=O)N[C@@H](Cc1c[nH]c2ccccc12)C(N)=O)NC(=O)[C@@H](N)Cc1c[nH]cn1)C(=O)N[C@@H](Cc1ccccc1)C(=O)N[C@@H](Cc1c[nH]c2ccccc12)C(=O)N[C@@H](Cc1c[nH]c2ccccc12)C(N)=O (I: H-HCKFWW-NH2 / II: H-HCKFWW-NH2; disulfide I:2-II:2)	58 µM	81 µM
NCCCC[C@H](NC(=O)[C@H](CSCC[C@@H](NC(=O)[C@@H](N)Cc1c[nH]cn1)C(=O)N[C@@H](CCCCN)C(=O)N[C@@H](Cc1ccccc1)C(=O)N[C@@H](Cc1c[nH]c2ccccc12)C(=O)N[C@@H](Cc1c[nH]c2ccccc12)C(N)=O)NC(=O)[C@@H](N)Cc1c[nH]cn1)C(=O)N[C@@H](Cc1ccccc1)C(=O)N[C@@H](Cc1c[nH]c2ccccc12)C(=O)N[C@@H](Cc1c[nH]c2ccccc12)C(N)=O (I: H-H[X1]KFWW-NH2 / II: H-HCKFWW-NH2; thioether I:2-II:2)	87 µM	77 µM
